Source: ChEMBL document CHEMBL1137500, “Inhibitors of type III secretion in Yersinia: design, synthesis and multivariate QSAR of 2-arylsulfonylamino-benzanilides” (Bioorg Med Chem, 2007)
The source made the active and inactive calls. No cut-off for these calls is given here.

Experiments:
[1] = test system: Yersinia pseudotuberculosis; assay: Growth inhibition of Yersinia pseudotuberculosis; format: functional, organism-based
Outline: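 Wild-type YPIII-pIB102 diluted to OD600 0.05-0.1 in BHI with 2.5 mM CaCl2. Grown at 37 °C with shaking, with compound at 10, 20, 50 or 100 µM. Absorbance read at 600 nm periodically, or at 595 nm hourly, over six hours and compared with the control growth curve.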

[2] = test system: Yersinia pseudotuberculosis; assay: Effect on T3S in Yersinia pseudotuberculosis 3 pIB29 assessed as inhibition of light emission at 10 uM by luciferase reporter gene assay
Outline: (§1)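 Strain YPIII-pIB29 (yopE-luxAB transcriptional fusion, lacking YopH), grown overnight at ambient temperature in BHI with 5 mM EGTA and 20 mM MgCl2 to deplete calcium, then adjusted to OD600 0.15-0.25. Compounds in DMSO (≤1% final) at 100, 50, 20 or 10 µM final, in triplicate. Plates shaken 1 h at ambient temperature, then 2 h at 37 °C. Decanal added within 30 min and luminescence read at once. Result is % inhibition of light versus control.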

[3] = target: Tyrosine-protein phosphatase YopH (Yersinia pseudotuberculosis serotype I (strain IP32953)) (UniProt P08538); assay: Inhibition of Yersinia pseudotuberculosis YP3-pIB102 YopH at 10 uM
Sequence of Tyrosine-protein phosphatase YopH (Yersinia pseudotuberculosis serotype I (strain IP32953)) (P08538 whole entry): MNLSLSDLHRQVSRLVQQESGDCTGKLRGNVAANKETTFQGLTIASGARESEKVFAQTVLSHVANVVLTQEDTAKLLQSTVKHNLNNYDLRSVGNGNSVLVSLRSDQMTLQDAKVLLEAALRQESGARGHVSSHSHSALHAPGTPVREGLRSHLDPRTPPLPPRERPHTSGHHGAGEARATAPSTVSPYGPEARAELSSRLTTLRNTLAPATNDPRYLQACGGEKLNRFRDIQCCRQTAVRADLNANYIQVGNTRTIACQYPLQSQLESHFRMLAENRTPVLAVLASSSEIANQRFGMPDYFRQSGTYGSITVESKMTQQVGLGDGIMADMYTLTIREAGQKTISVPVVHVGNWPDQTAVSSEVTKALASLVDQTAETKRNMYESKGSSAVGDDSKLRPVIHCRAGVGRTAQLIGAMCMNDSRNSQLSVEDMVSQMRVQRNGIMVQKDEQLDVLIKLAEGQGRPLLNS
Outline: (§2)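 Strain YPIII-pIB102 grown overnight at 26 °C in BHI with 25 µg/ml chloramphenicol. Diluted to OD600 0.08 in calcium-depleted BHI (5 mM EGTA, 20 mM MgCl2), with compound at 100, 50, 20 or 10 µM, and shaken 2 h at 37 °C. Culture aliquot added to 25 mM p-nitrophenyl phosphate, 40 mM MES pH 5.0 and 1.6 mM DTT for 15 min at 37 °C. Stopped with NaOH and read at A405. Triplicates; result is % inhibition of secreted YopH activity.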

[4] = test system: Yersinia pseudotuberculosis; assay: Effect on T3S in Yersinia pseudotuberculosis 3 pIB29 assessed as inhibition of light emission at 50 uM by luciferase reporter gene assay; outline: as §1
[5] = test system: Yersinia pseudotuberculosis; assay: Effect on T3S in Yersinia pseudotuberculosis 3 pIB29 assessed as inhibition of light emission at 20 uM by luciferase reporter gene assay; outline: as §1
[6] = target: Tyrosine-protein phosphatase YopH (Yersinia pseudotuberculosis serotype I (strain IP32953)) (UniProt P08538); assay: Inhibition of Yersinia pseudotuberculosis YP3-pIB102 YopH at 50 uM; outline: as §2
[7] = target: Tyrosine-protein phosphatase YopH (Yersinia pseudotuberculosis serotype I (strain IP32953)) (UniProt P08538); assay: Inhibition of Yersinia pseudotuberculosis YP3-pIB102 YopH at 100 uM; outline: as §2
[8] = test system: Yersinia pseudotuberculosis; assay: Effect on T3S in Yersinia pseudotuberculosis 3 pIB29 assessed as inhibition of light emission at 100 uM by luciferase reporter gene assay; outline: as §1
[9] = target: Tyrosine-protein phosphatase YopH (Yersinia pseudotuberculosis serotype I (strain IP32953)) (UniProt P08538); assay: Inhibition of Yersinia pseudotuberculosis YP3-pIB102 YopH at 20 uM; outline: as §2

| Compound | Activity [1] | inhibition [2] | inhibition [3] | inhibition [4] | inhibition [5] | inhibition [6] | inhibition [7] | inhibition [8] | inhibition [9] |
| --- | --- | --- | --- | --- | --- | --- | --- | --- | --- |
| O=C(Nc1ccc(F)c(Cl)c1)c1cc(Cl)ccc1NS(=O)(=O)c1ccc(Cl)c(Cl)c1 | inactive |  |  |  |  |  |  |  |  |
| O=C(Nc1ccc(Cl)c(Cl)c1)c1cc(F)c(F)cc1NS(=O)(=O)c1cccc([N+](=O)[O-])c1 | inactive | 9% | 26% | 79% | 33% | 74% | 81% | 90% | 67% |
| O=C(Nc1ccc(F)cc1)c1cc(Cl)ccc1NS(=O)(=O)c1cc(Cl)cc(Cl)c1O | inactive | 13% |  | 79% | 43% |  |  | 88% |  |
| O=C(Nc1ccc(Cl)c(Cl)c1)c1cc(Cl)ccc1NS(=O)(=O)c1ccccc1 | inactive | 58% |  | 73% | 70% |  |  | 70% |  |
| O=C(Nc1ccc(F)c(F)c1)c1ccc(Cl)cc1NS(=O)(=O)c1cc(Cl)cc(Cl)c1O | inactive | 15% |  | 86% | 50% |  |  | 87% |  |
| O=C(Nc1ccc(Cl)c(Cl)c1)c1cc(F)c(F)cc1NS(=O)(=O)c1cccc2nsnc12 | inactive | 9% |  | 66% | 39% |  |  | 80% |  |
| CC(=O)c1ccc(S(=O)(=O)Nc2cc(Cl)ccc2C(=O)Nc2ccc(F)c(Cl)c2)cc1 | inactive | 11% |  | 70% | 33% |  |  | 72% |  |
| O=C(Nc1ccc2c(c1)OCO2)c1ccc(Cl)cc1NS(=O)(=O)c1ccc(Cl)c(Cl)c1 | inactive | 37% | 33% | 74% | 66% | 64% | 59% | 69% | 60% |
| O=C(Nc1ccc(Cl)c(Cl)c1)c1ccccc1NS(=O)(=O)c1cccc2nsnc12 | inactive | 5% |  | 11% | 10% |  |  | 13% |  |
| O=C(Nc1ccc(Cl)cc1)c1ccccc1NS(=O)(=O)c1cccc2nsnc12 | inactive | -1% |  | 12% | 5% |  |  | 18% |  |
| Cc1ccc(S(=O)(=O)Nc2cc(F)c(F)cc2C(=O)Nc2ccc(Cl)c(Cl)c2)cc1 | inactive | 57% |  | 1% | 9% |  |  | 2% |  |
| O=C(Nc1ccc(F)c(F)c1)c1cc(F)c(F)cc1NS(=O)(=O)c1cccc([N+](=O)[O-])c1 | inactive | -2% |  | 23% | 2% |  |  | 49% |  |
| O=C(Nc1cccc(Cl)c1)c1cc(Cl)ccc1NS(=O)(=O)c1cccc2nsnc12 | inactive | 3% |  | 47% | 13% |  |  | 55% |  |
| O=C(Nc1ccc2cccnc2c1)c1cc(Cl)ccc1NS(=O)(=O)c1ccc(Cl)c(Cl)c1 | inactive | 18% |  | 59% | 51% |  |  | 52% |  |
| O=C(Nc1ccc(F)c(F)c1)c1ccc(Cl)cc1NS(=O)(=O)c1cccc2nsnc12 | inactive | 9% |  | 50% | 17% |  |  | 63% |  |
| O=C(Nc1ccc(Cl)c(Cl)c1)c1cc(F)c(F)cc1NS(=O)(=O)c1cc(Cl)cc(Cl)c1O | inactive | 69% | 57% | 92% | 85% | 80% | 81% | 92% | 82% |
| O=C(Nc1ccc(F)cc1)c1cc(F)c(F)cc1NS(=O)(=O)c1cccc(F)c1 | inactive | 22% | 27% | 71% | 51% | 63% | 70% | 75% | 54% |
| O=C(Nc1ccc(F)cc1)c1ccc(Cl)cc1NS(=O)(=O)c1ccc(Cl)c(Cl)c1 | inactive |  |  |  |  |  |  |  |  |
| COc1ccc(NC(=O)c2ccc(Cl)cc2NS(=O)(=O)c2cccc(F)c2)cc1 | inactive | 5% |  | 32% | 9% |  |  | 51% |  |
| O=C(Nc1ccc(Cl)c(Cl)c1)c1ccc(Cl)cc1NS(=O)(=O)c1cccc2nsnc12 | inactive | 35% |  | 71% | 61% |  |  | 68% |  |
| CN(C)c1ccc(NC(=O)c2cc(Cl)ccc2NS(=O)(=O)c2ccccc2)cc1 | inactive | 0% |  | 2% | 1% |  |  | 1% |  |
| CN(C)c1ccc(NC(=O)c2cc(Cl)ccc2NS(=O)(=O)c2cccc([N+](=O)[O-])c2)cc1 | inactive | 3% |  | 8% | 4% |  |  | 7% |  |
| COc1ccc(NC(=O)c2ccc(Cl)cc2NS(=O)(=O)c2ccc(Cl)c(Cl)c2)cc1 | inactive | 43% | 35% | 72% | 67% | 35% | 34% | 72% | 60% |
| O=C(Nc1ccc2c(c1)OCO2)c1ccc(Cl)cc1NS(=O)(=O)c1ccccc1 | inactive | 4% | 14% | 10% | 7% | 25% | 34% | 15% | 19% |
| O=C(Nc1ccc(Cl)c(Cl)c1)c1cc(Cl)ccc1NS(=O)(=O)c1cccc2nsnc12 | inactive | 48% | 19% | 69% | 68% | 66% | 63% | 62% | 62% |
| O=C(Nc1ccc2cccnc2c1)c1cc(Cl)ccc1NS(=O)(=O)c1ccccc1 | inactive | 0% |  | 7% | 2% |  |  | 10% |  |
| O=C(Nc1ccccc1)c1cc(Cl)ccc1NS(=O)(=O)c1cccc2nsnc12 | inactive | -2% |  | 9% | 1% |  |  | 20% |  |
